Results gathered from unrelated publications.
Compare with care: the assays were run in different laboratories.

| SMILES | cell line | test | conditions | endpoint | value |
| --- | --- | --- | --- | --- | --- |
| CNc1ncc2c(/C=C/C(=O)N3CCC(OC)CC3)nn(CCC(C)C)c2n1 | OE33 | cell growth or viability, resazurin | 5 days | EC50 | 19.7 µM |
| CC(=O)c1nn(-c2ccc(C)cc2)/c(=N/N=C(\C)c2ccc(NC(=O)c3ccccc3)cc2)s1 | HepG2 | cell growth or viability, MTT | 0.312 µM | viability | 5.09% |
| S=C(Nc1ccccc1)Nc1ccc(Oc2nnc(-c3ccc(Cl)cc3)c3ccccc23)cc1 | HepG2 | cell growth or viability, MTT | 10 µM, 24 h | viability | 2.77% |
| Nc1ncnc2c1c(/C=C/C(=O)N1CCC(O)CC1)nn2CC1CCCC1 | OE33 | cell growth or viability, resazurin | 5 days | EC50 | > 30 µM |
| CC(C)(C)c1cnc(CSc2cnc(NC(=O)C3CCN(CCCCCCCCSc4cccc5c4CN(C4CCC(=O)NC4=O)C5=O)CC3)s2)o1 (stereo not shown) | HH | cell growth or viability, CCK-8 | 0.2 µM | viability | 0% |
| CC(=NNC(=O)c1ccncc1)c1ccc(Nc2nnc(-c3ccc(Cl)cc3)c3ccccc23)cc1 | HepG2 | cell growth or viability, MTT | 0.312 µM | cell death | 64.7% |
| CNc1ncc2c(/C=C/C(=O)N3CCOCC3)nn(CC3CCCC3)c2n1 | OE33 | cell growth or viability, resazurin | 5 days | EC50 | > 30 µM |
| CC(=NNC(N)=S)c1ccc(Nc2nnc(-c3ccc(Cl)cc3)c3ccccc23)cc1 | HepG2 | cell growth or viability, MTT | 10 µM, 24 h | viability | 7.32% |
| CCOC1CCN(C(=O)/C=C/c2nn(Cc3cccc(C)c3)c3nc(NC)ncc23)CC1 | OE33 | cell growth or viability, resazurin | 5 days | EC50 | 2.28 µM |
| CC(C)(C)c1cnc(CSc2cnc(NC(=O)C3CCN(C(=O)COCCOCCSc4cccc5c4C(=O)N(C4CCC(=O)NC4=O)C5=O)CC3)s2)o1 (stereo not shown) | HH | cell growth or viability, CCK-8 | 50 nM | viability | 97.9% |
| CCOC(Cn1nc(/C=C/C(=O)N2CCC(OC)CC2)c2cnc(NC)nc21)OCC | OE33 | cell growth or viability, resazurin | 5 days | EC50 | > 30 µM |
| CC(C)(C)c1cnc(CSc2cnc(NC(=O)C3CCN(C(=O)CCCSc4cccc5c4C(=O)N(C4CCC(=O)NC4=O)C5=O)CC3)s2)o1 (stereo not shown) | HH | cell growth or viability, CCK-8 | 0.5 µM | viability | 17.8% |
| CCOC(=O)c1nn(-c2cccc(Cl)c2)/c(=N/N=C(\C)c2ccc(NC(=O)c3ccccc3)cc2)s1 | HepG2 | cell growth or viability, MTT | 0.156 µM | viability | 25.9% |
| O=C(C=Cc1ccccc1)Nc1ccc(Oc2nnc(-c3ccc(Cl)cc3)c3ccccc23)cc1 | HepG2 | cell growth or viability, MTT | 0.312 µM, 24 h | viability | 99.6% |
| CNc1ncc2c(/C=C/C(=O)N3CCC(OC)CC3)nn(Cc3ccccc3OC)c2n1 | OE33 | cell growth or viability, resazurin | 5 days | EC50 | 7.72 µM |
| O=C(Nc1ccccc1)Nc1ccc(Oc2nnc(-c3ccc(Cl)cc3)c3ccccc23)cc1 | HepG2 | cell growth or viability, MTT | 0.625 µM, 24 h | viability | 5.31% |
| O=C(Nc1ccc([N+](=O)[O-])cc1)Nc1cccc(C(F)(F)F)c1 | LAD2 | degranulation | – | IC50 | 0.75 µM |
| C=CC(=O)NC1CCN(c2ncc3ncnc(Nc4ccc(Oc5ccc6c(c5)ncn6C)c(C)c4)c3n2)CC1 | SBC-5 | cell growth or viability | – | EC50 | 0.325 µM |
| CC(=NNC(=O)c1ccccc1O)c1ccc(Nc2nnc(-c3ccc(Cl)cc3)c3ccccc23)cc1 | HepG2 | cell growth or viability, MTT | 1.25 µM | cell death | 12.8% |
| CC(C)(C)c1cnc(CSc2cnc(NC(=O)C3CCN(CCCCSc4cccc5c4C(=O)N(C4CCC(=O)NC4=O)C5=O)CC3)s2)o1 (stereo not shown) | HH | cell growth or viability, CCK-8 | 50 nM | viability | 96.8% |
| CC(=NNC(=O)c1ccccc1Br)c1ccc(Nc2nnc(-c3ccc(Cl)cc3)c3ccccc23)cc1 | HepG2 | cell growth or viability, MTT | 0.312 µM | cell death | 14.6% |
| CC(C)(C)c1cnc(CSc2cnc(NC(=O)C3CCN(CCCCCCCSc4cccc5c4C(=O)N(C4CCC(=O)NC4=O)C5=O)CC3)s2)o1 (stereo not shown) | HH | cell growth or viability, CCK-8 | 0.15 µM | viability | 76.7% |
